Screening results: PubChem BioAssay, several laboratories
D1 mod = D1 CRE-luciferase signal change, two-sided – cell-based, HEK293 D1, dopamine EC30, D1 allosteric modulator project, primary screen; D(1A) dopamine receptor (Homo sapiens), P21728; dopamine EC30 potentiation; actives deviate in either direction; B-score at 10 µM; hit rate 5.9% among 58,000;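 active means luminescence count or its row- and column-corrected plate score outside the 99.7% band of the plate's sample wells, on either side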
HePTP inhibitor = inhibitors of human HePTP phosphatase, primary screen, biochemical, absorbance, leukemia target. recombinant HePTP phosphatase activity, OD absorbance. Tyrosine-protein phosphatase non-receptor type 7 (Homo sapiens), P35236. hit rate 0.64% among 110,000. inhibition, % at 20 µM. AID 521, 2006; in the data active means inhibition above about 50%; inconclusive means no clear call, values can overlap the other calls;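 further: plate controls were vehicle for no effect and reference inhibitor for full effect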
SF1 activator = activators of human SF-1, primary screen, cell-based, CHO-K1, Gal4-SF-1 LBD, luciferase luminescence; Steroidogenic factor 1 (Homo sapiens), Q13285; CHO-K1 Gal4-SF-1 LBD luciferase reporter; % increase over DMSO SF-1-specific signal; activation, % at 10 µM; hit rate 1.9% among 65,000; AID 522, 2006;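 active means activation above the mean activation of all tested compounds plus 3 SD, cut at about 50% in these data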
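System: CHO-K1 cells with Gal4–hSF-1 LBD chimera plus Gal4-driven luciferase; quantity: 4,000 CHO-K1 cells per well; compound: one dose, 10 µM compound, 1% DMSO; times: 20 h compound treatment, 37 °C; measured by: SteadyLite luciferase luminescence; read-out: percent activation versus DMSO; benchmarks: DMSO and mock-transfected background; replicates: one test per compound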
M1 ag = M1 muscarinic receptor agonists, primary screen, CHO-M1 cells, Fluo-4 calcium, agonist mode; Muscarinic acetylcholine receptor M1; Fluo-4 calcium fluorescence; active compounds read high; B-score at 10 µM; hit rate 3% among 64,000; AID 626, 2007;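 active means fluorescence rise, raw or as B-score row- and column-corrected plate score, outside the 99.7% band of its plate's samples, either direction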
RORa activator = activators of orphan receptor RORA, primary screen, cell-based, luminescence | Nuclear receptor ROR-alpha (Homo sapiens), P35398 | CHO-K1 Gal4-RORA LBD luciferase reporter; percent increase over mock-subtracted basal signal | activation, % at 10 µM | hit rate 1.5% among 65,000;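 active means activation above the mean of all tested compounds plus 3 SD, cut at about 49% in these data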;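 further: 0% = DMSO-treated RORA cells and 100% = added signal equal to DMSO minus mock-transfected cells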
M1 antag = antagonists of rat M1 muscarinic receptor. Muscarinic acetylcholine receptor M1 (Rattus norvegicus), P08482. hit rate 3.4% among 64,000. AID 628, 2007. B-score at 10 µM. CHO-M1 cells, Fluo-4 calcium, ACh EC80 antagonist mode; active compounds read low;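 active means calcium fluorescence response, raw or row-and-column corrected B-score, differing from the plate sample mean either way at a set confidence level, mostly lower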
M1 agonist conf = rat M1 muscarinic receptor agonists, confirmation, CHO-M1 cells, Fluo-4 calcium, duplicate retest; shares compounds with M1 ag; Fluo-4 calcium fluorescence, agonist mode; actives lie on both sides; fluorescence change (max-min) at 10 µM; hit rate 19% among 1,700; AID 1488, 2009;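 active means fluorescence change differs from the solvent-only DMSO control mean at a set confidence level in both duplicate runs; inconclusive means differs from solvent-only control mean in just one of two runs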;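 further: an EC20 dose of acetylcholine follows compound addition during the same imaging run; raw fluorescence intensity difference in instrument units with no normalization to controls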
M4 ag counter = agonist activity at rat M4 receptor, confirmation, counter-screen for M1 allosteric modulator project, cell-based, agonist mode; shares compounds with M1 ag; fluorescence change (max-min) at 10 µM; hit rate 9% among 1,700; CHO M4/Gqi5 cells, Fluo-4 calcium fluorescence; actives lie on both sides; AID 1741, 2009;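 active means fluorescence change differing from the plate's solvent-only control wells at 99.7% confidence in both duplicates, whether higher or lower; inconclusive means differs from solvent controls in only one of two duplicates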
Target sequence (P08485 whole entry, looked up): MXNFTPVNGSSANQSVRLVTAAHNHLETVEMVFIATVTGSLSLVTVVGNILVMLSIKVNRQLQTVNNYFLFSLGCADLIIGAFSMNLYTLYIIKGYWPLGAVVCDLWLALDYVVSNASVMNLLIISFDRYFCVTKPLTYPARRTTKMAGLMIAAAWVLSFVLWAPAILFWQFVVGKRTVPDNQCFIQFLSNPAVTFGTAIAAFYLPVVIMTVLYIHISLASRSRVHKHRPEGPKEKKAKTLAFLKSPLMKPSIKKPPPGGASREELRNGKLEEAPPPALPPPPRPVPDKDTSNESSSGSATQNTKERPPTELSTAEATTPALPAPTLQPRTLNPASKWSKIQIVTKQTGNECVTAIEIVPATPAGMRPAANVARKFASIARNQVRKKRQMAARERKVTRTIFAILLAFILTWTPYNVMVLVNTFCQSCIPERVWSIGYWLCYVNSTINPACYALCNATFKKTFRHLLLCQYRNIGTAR
* = called active by the depositor; ? = inconclusive; . = no result given. An excerpt weighted towards active compounds, which were near 8.2% of everything screened.

SMILES	D1 mod	HePTP inhibitor	SF1 activator	M1 ag	RORa activator	M1 antag	M1 agonist conf	M4 ag counter
Cc1ccccc1N1OC2C(=O)N(c3ccc(F)cc3)C(=O)C2C1c1ccccn1 (stereo not given)	-0.41	7.7	11.1	13.4*	14.7	-0.117	-6.34	-15
CCOC(=O)c1ccc2c(c1)n(CCO)c(C)[n+]2CC	0.486	-5.2	-1.4	-0.0958	-4.3	0.292	.	.
O=C(CN1CCN(c2ccccc2)CC1)Nc1ccc(-n2cnnn2)cc1	-0.386	-2.3	7.8	51.1*	3.4	-0.439	1.11	-36.2
O=C(NC1CCCCC1)c1ccc(N2CCCC2=O)cc1	.	0.1	39.8	-0.127	28.6	1.25	.	.
COc1ccc(S(=O)(=O)Nc2ccccc2C(=O)NCc2ccco2)cc1	0.0374	-0.9	-10.8	3.85*	0.3	-0.126	-2.27	-24.7
Cc1ccc(S(=O)(=O)NCc2cn3c(C)csc3n2)cc1	.	6.0	8.2	-0.0766	-10.0	1.71	.	.
CCSc1nc(NN)c2c3c(sc2n1)CN(C)CC3	.	-11.2	.	.	.	.	.	.
COc1ccc(NC(=O)Cc2ccc(OC)c(OC)c2)c([N+](=O)[O-])c1	.	0.3	.	.	.	.	.	.
COc1ccccc1OCC(O)Cn1c(Br)nc2c1c(=O)[nH]c(=O)n2C (stereo not given)	-1.36	2.5	16.4	4.03*	-16.6	-0.124	-11.5	-21.3
O=C(CSc1ccc2nnc(-c3ccccn3)n2n1)N1CCN(c2ccccc2)CC1	-0.51	-8.7	8.1	3.25*	-4.7	-0.585	-8.52	?
Cc1cccc2cc(C(c3nnnn3Cc3ccccc3)N3CCN(c4ccccc4)CC3)c(=O)[nH]c12 (stereo not given)	-1.34	7.4	11.9	6.4*	-15.6	0.155	?	?
COc1ccc(C(=O)Nc2nc(-c3ccc(F)cc3)cs2)cc1	.	-10.5	.	.	.	.	.	.
O=C(CSC1=NCCS1)N1CCN(c2ccccc2)CC1	-0.511	.	18.4	-1.17	22.1	-1.12	.	.
CC(=O)N1CCN(c2ccc(Oc3nnnn3-c3ccccc3)cc2)CC1	-0.899	12.8	-17.9	-0.357	-2.8	-0.659	.	.
Cc1nc2ccc3nc(NC(=O)c4ccc5c(c4)OCCO5)sc3c2s1	-0.913	-0.5	27.9	-0.104	24.2	0.628	.	.
CCOc1ccc(Nc2cc(C)nc(-n3nc(C)cc3C)n2)cc1	2.96	3.4	-64.9	0.0096	-23.9	-0.193	.	.
Cc1ccc(C)c(-n2nnnc2Sc2nnnn2-c2ccccc2)c1	-2.45	13.9	-30.3	0.0343	-46.3	-0.691	.	.
CC(NC(=O)C(=O)NCCN1CCN(C(=O)c2ccc([N+](=O)[O-])cc2)CC1)c1ccccc1 (stereo not given)	.	-3.4	.	.	.	.	.	.
Cc1ccc2c(c1)nnn2C1CCN(CC(=O)Nc2ccccc2N2CCOCC2)CC1	-0.218	7.3	1.8	2.91*	2.7	-0.0469	-11.6	-5.69
CCc1nc(N)c(C#N)c(-c2cccn2C)c1C	0.631	.	1.0	-0.103	-17.6	0.16	.	.
Cc1cc(N2CCN(S(=O)(=O)c3ccc(Cl)cc3)CC2)c2ccccc2n1	-3.05	5.3	.	5.23*	.	-7.43*	-9.99	-16
O=C(Cn1nnc(-c2ccccc2)n1)OCc1csc(-c2ccccc2)n1	0.0186	0.5	18.9	13.6*	8.9	-0.206	-26.8	-27.6
COc1cc2c(cc1OC)-c1cc(NC3CCCCC3)nc(=O)n1CC2	.	3.9	15.3	0.392	8.6	1.09	.	.
COc1cc(-c2nc3cnccn3c2Nc2ccc3c(c2)OCCO3)ccc1O	-0.928	0.9	18.1	3.51*	25.0	0.262	-4.2	?
CCCOc1ccc2ccccc2c1/C=N/n1c(C)nnc1-n1nc(C)cc1C	.	5.9	30.8	3.36*	20.9	-0.5	?	-37.5
SMILES	D1 mod	HePTP inhibitor	SF1 activator	M1 ag	RORa activator	M1 antag	M1 agonist conf	M4 ag counter
O=c1c2ccccc2c(C=Nc2ccc(Cl)cn2)c(O)n1-c1cc(Cl)ccc1N1CCOCC1	-1.14	-1.6	-16.5	15.4*	-10.6	0.489	-10.2	-11.5
O=C(CSc1n[nH]c(-c2ccccc2O)n1)N1CCCc2ccccc21	-1.03	4.9	14.8	11.1*	-2.5	1.25	?	-47.6
O=C1Oc2ccccc2N/C1=C/c1ccccc1	.	3.3	.	.	.	.	.	.
CCCC(=O)Nc1nc(-c2ccc3c(c2)OCCO3)cs1	.	4.1	60.8*	3.21*	63.3*	-0.14	10	-13.6
O=C(c1ccco1)N1CCN(CC2CC3C=CC2C3)CC1 (stereo not given)	-0.0357	-8.4	28.8	6.21*	23.8	-2.41*	?	-57.4
CN(C)CCNc1nc2c(c(=O)[nH]c(=O)n2C)n1CC(O)COc1ccc(Cl)cc1 (stereo not given)	-0.058	4.8	-4.0	-0.509	-13.3	0.709	.	.
CCOc1ccc(C(=O)Nc2ccc3oc(-c4cccc(Cl)c4Cl)nc3c2)cc1[N+](=O)[O-]	.	8.2	.	.	.	.	.	.
O=C(C1CC1)N1CCc2cc(Br)cc(S(=O)(=O)N3CCOCC3)c21	0.565	8.9	7.6	3.01*	9.7	0.0762	-4.84	-19.6
COCCN(CCOC)c1ncnc2c1cnn2-c1ccccc1	3.1	5.9	18.6	-0.668	26.4	0.12	.	.
CCOC(=O)c1cnn(-c2cc(C)c3ccccc3n2)c1N	0.998	4.7	18.3	-0.314	15.0	0.526	.	.
COc1cccc(NC(=O)CSc2nnc(Cn3c(=O)sc4ccccc43)n2C)c1	0.0267	-10.4	-29.0	0.563	11.9	-0.0259	.	.
O=C(NCc1ccco1)c1cccc2ccccc12	-0.0524	-7.6	-22.8	10.6*	-16.7	0.839	-16.2	-41
COc1cc(N)ccc1Cc1ccc(N)cc1OC	-0.402	4.0	-11.9	3.65*	-9.1	1.06	-18.8	-26.7
CCc1ccc(CCC(=O)Nc2nnc(C)s2)o1	-0.327	5.1	3.0	0.0438	-10.8	0.383	.	.
CC(/C(O)=C(\C#N)c1nc2ccccc2n1C)N1C(=O)c2ccccc2C1=O (stereo not given)	-0.276	0.8	-9.1	-1.84	-21.0	-0.212	.	.
Cc1cc2oc(=O)cc(CN3CCCCC3)c2cc1C(C)C	0.652	4.6	-10.1	11*	-1.7	-0.0576	?	-22.2
